From ChEMBL document CHEMBL2163269, “Double-headed sulfur-linked amino acids as first inhibitors for betaine-homocysteine S-methyltransferase 2” (J Med Chem, 2012)
Active and inactive are the calls of the source. The rule behind the calls is not given here.

Assays:
[1] = biological target: T1, S-methylmethionine--homocysteine S-methyltransferase BHMT2 (Homo sapiens) (UniProt Q9H2M3); test: Inhibition of recombinant human BHMT2 expressed in Escherichia coli […] at 20 uM
T1 sequence (whole entry): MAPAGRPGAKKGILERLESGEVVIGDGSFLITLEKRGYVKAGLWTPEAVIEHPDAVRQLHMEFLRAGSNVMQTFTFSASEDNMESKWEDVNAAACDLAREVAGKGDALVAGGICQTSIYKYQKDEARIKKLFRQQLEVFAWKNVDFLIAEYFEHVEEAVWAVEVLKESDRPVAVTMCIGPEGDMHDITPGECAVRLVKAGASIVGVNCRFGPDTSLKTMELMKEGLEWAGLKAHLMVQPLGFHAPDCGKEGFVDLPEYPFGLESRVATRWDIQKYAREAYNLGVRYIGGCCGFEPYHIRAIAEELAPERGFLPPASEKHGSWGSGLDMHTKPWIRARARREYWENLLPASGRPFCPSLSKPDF
How it was run: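 BHMT-2 copurified with BHMT, 0.2–1 μM total protein. Reaction: 0.25 mM SMM (0.3 μCi), 2.5 mM D,L-Hcy, 0.2 mM ZnCl2, 0.1% β-mercaptoethanol, 50 mM Tris/HCl pH 7.5, 60 min at 37 °C. Methanol stop, product isolated on Dowex 1×4. Percent inhibition at 20 μM, tetraplicates, means ± SEM.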

[2] = biological target: T2, Betaine--homocysteine S-methyltransferase 1 (Homo sapiens) (UniProt Q93088); test: Inhibition of recombinant human BHMT expressed in Escherichia coli […] at 20 uM
T2 sequence (whole entry): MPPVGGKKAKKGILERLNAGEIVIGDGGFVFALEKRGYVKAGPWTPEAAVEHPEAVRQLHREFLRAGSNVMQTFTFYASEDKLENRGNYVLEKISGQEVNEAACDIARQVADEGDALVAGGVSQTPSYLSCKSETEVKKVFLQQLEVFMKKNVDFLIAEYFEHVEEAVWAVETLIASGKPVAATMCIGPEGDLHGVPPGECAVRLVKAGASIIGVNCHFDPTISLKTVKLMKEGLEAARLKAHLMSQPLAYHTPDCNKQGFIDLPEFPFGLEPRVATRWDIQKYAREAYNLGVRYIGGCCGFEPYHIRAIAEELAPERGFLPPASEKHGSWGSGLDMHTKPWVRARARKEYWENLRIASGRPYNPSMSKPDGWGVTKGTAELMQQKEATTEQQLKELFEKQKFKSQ
How it was run: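 Human BHMT at 0.2 or 0.4 μM in 0.5 mL. 30 min at 37 °C, blanks without enzyme subtracted. Percent inhibition at 20 μM inhibitor in tetraplicates, means ± SEM.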

[3] = biological target: T3, S-methylmethionine--homocysteine S-methyltransferase BHMT2 (Homo sapiens, UniProt Q9H2M3); test: Competitive inhibition of recombinant human BHMT2 expressed in Escherichia coli […] by Dixon plot method in presence of D,L-homocysteine; settings: read-out: Ki(app)
T3 sequence (Q9H2M3 whole entry): T1 sequence (whole entry)
How it was run: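 BHMT-2 copurified with BHMT on chitin affinity. 0.2 mL reaction: 0.25 mM SMM (0.3 μCi), 0.2 mM ZnCl2, 0.1% β-mercaptoethanol, 50 mM Tris/HCl pH 7.5. D,L-Hcy varied 75–250 μM, inhibitor 0–300 nM. 60 min at 37 °C, methanol stop, Dowex 1×4 column. Triplicates, four separate measurements. Kiapp read from line intersection.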

[4] = biological target: T4, Betaine--homocysteine S-methyltransferase 1 (Homo sapiens, UniProt Q93088); test: Inhibition of recombinant human BHMT expressed in Escherichia coli […]
T4 sequence (Q93088 whole entry): T2 sequence (whole entry)
How it was run: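 Human BHMT at 0.2 or 0.4 μM in 0.5 mL. Mix: 2 mM 14C-betaine (0.15 μCi), 1 mM fresh D,L-Hcy, 50 mM Tris/HCl pH 7.5, 0.07% β-mercaptoethanol. 30 min at 37 °C, ice-water stop, no-enzyme blank subtracted. At least nine inhibitor concentrations, duplicates. IC50 by nonlinear regression, ±SEM from three independent runs.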

[5] = biological target: T3, S-methylmethionine--homocysteine S-methyltransferase BHMT2; test: Inhibition of recombinant human BHMT2 expressed in Escherichia coli […]
How it was run: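 BHMT-2 stabilized by copurification with BHMT, 0.2–1 μM total protein. 0.2 mL: 0.25 mM radiolabeled SMM (0.3 μCi), 2.5 mM D,L-Hcy, 0.2 mM ZnCl2, 0.1% β-mercaptoethanol, 50 mM Tris/HCl pH 7.5. 60 min at 37 °C, Dowex separation. At least nine inhibitor concentrations in duplicate. IC50 by nonlinear regression, ±SEM of three independent runs.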

SMILES | inhibition [1] | inhibition [2] | Ki [3] | IC50 [4] | IC50 [5]
NC(CCSCCCCC(=O)O)C(=O)O (stereo not given) | inactive | Active | – | – | –
N[C@@H](CCSCCSCC[C@H](N)C(=O)O)C(=O)O | 60% | – | – | – | –
N[C@@H](CCSCSCC[C@H](N)C(=O)O)C(=O)O | inactive | – | – | – | –
CC(CCSCC[C@H](N)C(=O)O)CCC(N)C(=O)O (mixture of isomers) | > 90% | 28% | 0.077 µM | 76.6 µM | 3.6 µM
CC(C)(CCSCC[C@H](N)C(=O)O)CCC(N)C(=O)O (mixture of isomers) | – | Active | – | – | –
